Converted amounts (≈) assume the structure as drawn.
Key:
[1] = Viability inhibition towards Namalva Lymphoblastoid Cell Culture at the concentration of 0.05 g/L after dispersion in pluronic F-68; type: functional
Summary of the method: (§1)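 Namalva lymphoblastoid suspension culture (RPMI with 10% fetal calf serum, 37 °C, 7% CO2). 2 mL medium at about 3.10^5 cells/mL was mixed with 2 mL test solution, in five flasks, with a reference series in parallel. Cells were counted after 4 days of incubation, and viability was read by Trypan Blue exclusion. Results are % vs controls.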

[2] = Growth inhibition towards Namalva Lymphoblastoid Cell Culture at the concentration of 0.1 g/L; type: functional; summary of the method: as §1
[3] = Percent hemolysis for an erythrocyte suspension at 1% hemocrait at the concentration of 20 g/10 g per L; type: functional, Homo sapiens
Summary of the method: (§2)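 Washed human red cells at 1% hematocrit (8-9 × 10^7 cells/mL) in phosphate saline pH 7.4 were mixed 1:1 with surfactant/Pluronic F-68 dispersion in 9‰ NaCl and shaken 1 h at 37 °C. After centrifugation, supernatant hemoglobin was read at 540 nm. % hemolysis = 100 (OD_test − OD_NaCl)/(OD_H2O − OD_NaCl), with 9‰ NaCl as the 0% control and water as the 100% control.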

[4] = Growth inhibition towards Namalva Lymphoblastoid Cell Culture at the concentration of 0.05 g/L after dispersion in pluronic F-68; type: functional; settings: in the assay text read “concentration of 0.1 g/L” for “concentration of 0.05 g/L”; summary of the method: as §1
[5] = Percent hemolysis for an erythrocyte suspension at 1% hemocrait at the concentration of 20 g/ L; type: functional, Homo sapiens; summary of the method: as §2
[6] = Viability inhibition towards Namalva Lymphoblastoid Cell Culture at the concentration of 0.1 g/L; type: functional; summary of the method: as §1
[7] = Percent hemolysis for an erythrocyte suspension at 1% hemocrait at the concentration of 10 g/ L; type: functional, Homo sapiens; summary of the method: as §2
Mus musculus [8] = assay: Toxicity in mice when dispersed in Pluronic F-68 in […] aqueous NaCl of 42 g/22 g per L at the concentration of 1035 mg/kg body weight; type: functional
Summary of the method: (§3)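 Single tail-vein injection into mice of about 20 g, about 0.5 mL (25 mL/kg body weight) per animal. The test article was a solution or dispersion of surfactant in Pluronic F-68, given as g compound/g Pluronic per L, in 9‰ aqueous NaCl. Symptoms, behavior, mortality and body-weight gain were recorded for 80 days after injection. Survival was reported as survivors/injected in a series of 10 mice.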

[9] = Growth and viability inhibition towards Namalva Lymphoblastoid Cell Culture after resowing at the concentration of 0.1 g/L; type: functional
Summary of the method: (§4)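 Namalva lymphoblastoid cells in suspension (RPMI, 10% fetal calf serum, 37 °C, 7% CO2). Five flasks per test, each with 2 mL medium at about 3.10^5 cells/mL plus 2 mL test solution, alongside a reference series. After 4 days the compound was removed. Cells were washed and resown in 4 mL medium, and growth and viability were reported as % vs controls.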

[10] = Hemolytic effect on human red blood cells when dispersed in Pluronic F-68 at the concentration of 20 g/10 g per L; type: functional
Summary of the method: (§5)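 Human erythrocytes were freed of plasma and buffy coat (3300 rpm, 10 min, 10 °C), washed three times in isotonic phosphate saline pH 7.4, then suspended at 1% hematocrit. 2 mL suspension plus an equal volume of surfactant dispersion in Pluronic F-68 / 9‰ NaCl (g compound/g Pluronic per L) was shaken 1 h at 37 °C. Hemolysis was scored visually (0 to ++++).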

[11] = Hemolytic effect on human red blood cells when dispersed in Pluronic F-68 at the concentration of 40 g/20 g per L; type: functional; summary of the method: as §5
Mus musculus [12] = assay: Toxicity in mice when dispersed in Pluronic F-68 in […] aqueous NaCl of 50 g/15 g per L at the concentration of 1187 mg/kg body weight; type: functional; summary of the method: as §3
[13] = Hemolytic effect on human red blood cells when dispersed in Pluronic F-68 at the concentration of 10 g/1g per L; type: functional; summary of the method: as §5
[14] = Percent hemolysis for an erythrocyte suspension at 1% hemocrait at the concentration of 10 g/1g per L; type: functional, Homo sapiens; summary of the method: as §2
[15] = Growth and viability inhibition towards Namalva Lymphoblastoid Cell Culture at the concentration of 0.05 g/L after dispersion in pluronic F-68; type: functional
[16] = Solubility was determined; type: physicochemical
Mus musculus [17] = assay: Toxicity in mice when dispersed in Pluronic F-68 in […] aqueous NaCl of 20 g/10 g per L at the concentration of 455,mg/Kg body weight; type: functional; summary of the method: as §3
[18] = Growth and viability inhibition towards Namalva Lymphoblastoid Cell Culture after resowing at the concentration of 0.1 g/L and after detoxification on anionic exchanger; type: functional; summary of the method: as §4
[19] = Viability inhibition towards Namalva Lymphoblastoid Cell Culture at the concentration of 0.1 g/L and after detoxification on anionic exchanger; type: functional; summary of the method: as §1
Mus musculus [20] = assay: Toxicity in mice when dispersed in Pluronic F-68 in […] aqueous NaCl of 0.1 g and at the concentration of 2,mg/Kg body weight; type: functional; summary of the method: as §3
[21] = Hemolytic effect on human red blood cells when dispersed in Pluronic F-68 at the concentration of 40 g/10 g per L; type: functional; summary of the method: as §5
[22] = Growth inhibition towards Namalva Lymphoblastoid Cell Culture at the concentration of 0.1 g/L and after detoxification on anionic exchanger; type: functional; summary of the method: as §1
[23] = Growth inhibition towards Namalva Lymphoblastoid Cell Culture at the concentration of 0.2 g/L; type: functional; summary of the method: as §1
[24] = Growth and viability inhibition towards Namalva Lymphoblastoid Cell Culture after resowing at the concentration of 0.2 g/L; type: functional; summary of the method: as §4
[25] = Hemolytic effect on human red blood cells when dispersed in Pluronic F-68 at the concentration of 20 g/5 g per L; type: functional; summary of the method: as §5
Mus musculus [26] = assay: Toxicity in mice when dispersed in Pluronic F-68 in […] aqueous NaCl of 20 g/5 g per L at the concentration of 491 mg/kg body weight; type: functional; summary of the method: as §3
[27] = Hemolytic effect on human red blood cells when dispersed in Pluronic F-68 at the concentration of 10 g/2.5g per L; type: functional; summary of the method: as §5
Mus musculus [28] = assay: Toxicity in mice when dispersed in Pluronic F-68 in […] aqueous NaCl of 40 g/10 g per L at the concentration of 1034 mg/kg body weight; type: functional
Mus musculus [29] = assay: Toxicity in mice when dispersed in Pluronic F-68 in […] aqueous NaCl of 15 g/3.73g per L at the concentration of 371 mg/kg body weight; type: functional; summary of the method: as §3
[30] = Viability inhibition towards Namalva Lymphoblastoid Cell Culture at the concentration of 0.2 g/L; type: functional; summary of the method: as §1
Mus musculus [31] = assay: Toxicity in mice when dispersed in Pluronic F-68 in […] aqueous NaCl of 0.1 g at the concentration of 2,mg/Kg body weight; type: functional; summary of the method: as §3
[32] = Percent hemolysis for an erythrocyte suspension at 1% hemocrait at the concentration of 1 g/L; type: functional, Homo sapiens; summary of the method: as §2
[33] = Hemolytic effect on human red blood cells when dispersed in Pluronic F-68 at the concentration of 10 g/5g per L; type: functional; summary of the method: as §5
Mus musculus [34] = assay: Toxicity in mice when dispersed in Pluronic F-68 in […] aqueous NaCl of 20 g/10 g per L at the concentration of 443 mg/kg body weight; type: functional; summary of the method: as §3
[35] = Hemolytic effect on human red blood cells when dispersed in Pluronic F-68 at the concentration of 1 g/0.05 g per L; type: functional; summary of the method: as §5
[36] = Percent hemolysis for an erythrocyte suspension at 1% hemocrait at the concentration of 1 g/0.05 g per L; type: functional, Homo sapiens; summary of the method: as §2
[37] = Hemolytic effect on human red blood cells when dispersed in Pluronic F-68 at the concentration of 20 g/1 g per L; type: functional; summary of the method: as §5

SMILES: OCC(O)C(O)C(O)COC/C=C/C(F)(F)C(F)(F)C(F)(F)C(F)(F)C(F)(F)C(F)(F)C(F)(F)C(F)(F)F (stereo not given)
- Viability [1]: 98%
- Growth [2]: 78%
- Hemolysis [3]: 0%
- Growth [4]: 108%
- Hemolysis [5]: 0%
- Viability [6]: 97%
- Hemolysis [7]: 0%
- Survival ratio (Mus musculus [8]): 8
- Resowing [9]: 100%
- Activity [10]: 32.8 mM
- Activity [11]: 65.6 mM
- Survival ratio (Mus musculus [12]): 5
- Activity [13]: 16.4 mM
- Hemolysis [14]: 0%
- Resowing [15]: 115%
- solubility [16]: 50 µg/mL (≈ 81.9 µM)
- Survival ratio (Mus musculus [17]): 10

SMILES: O=C(CCC(F)(F)C(F)(F)C(F)(F)C(F)(F)C(F)(F)C(F)(F)C(F)(F)C(F)(F)F)OCC(O)C(O)C(O)CO (stereo not given)
- solubility [16]: < 10 µg/mL

SMILES: OCC(O)C(O)C(O)COC/C=C/C(F)(F)C(F)(F)C(F)(F)C(F)(F)C(F)(F)C(F)(F)F (stereo not given)
- Resowing [18]: 105%
- Viability [19]: 93%
- Growth [2]: 23%
- Viability [6]: 80%
- Survival ratio (Mus musculus [20]): 10
- Activity [21]: 78.4 mM
- Growth [22]: 78%
- Resowing [9]: 96%
- Growth [23]: 86%
- Resowing [24]: 95%
- Activity [25]: 39.2 mM
- Survival ratio (Mus musculus [26]): 8
- Activity [27]: 19.6 mM
- Survival ratio (Mus musculus [28]): 0
- Survival ratio (Mus musculus [29]): 10
- solubility [16]: < 1000 µg/mL
- Viability [30]: 98%

SMILES: O=C(CCC(F)(F)C(F)(F)C(F)(F)C(F)(F)C(F)(F)F)OCC(O)C(O)C(O)CO (stereo not given)
- solubility [16]: 500 µg/mL (≈ 1050 µM)

SMILES: OCC(O)C(O)C(O)COC/C=C/C(F)(F)C(F)(F)C(F)(F)C(F)(F)F (stereo not given)
- Resowing [18]: 105%
- Viability [19]: 95%
- Growth [2]: 32%
- Survival ratio (Mus musculus [31]): 10
- Viability [6]: 87%
- Hemolysis [32]: 0%
- Activity [33]: 24.4 mM
- Growth [22]: 125%
- Survival ratio (Mus musculus [34]): 9
- Activity [35]: 2.4 mM
- Resowing [9]: 106%
- Hemolysis [36]: 0%
- Activity [37]: 48.7 mM
- solubility [16]: < 5000 µg/mL
